The results in this text go back to ChEMBL document CHEMBL1134615, “Structure-based design and synthesis of potent matrix metalloproteinase inhibitors derived from a 6H-1,3,4-thiadiazine scaffold” (J Med Chem, 2001).

The term Ki denotes the equilibrium dissociation constant of an inhibitor or competing ligand from its target. The low end stands for a stronger hold on the target, the high end for a looser hold on the target.

In assay [1] the target is Matrix metalloproteinase-9 (Homo sapiens, UniProt P14780). In words: In vitro inhibition of human matrix metalloprotease-9. The essentials: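 Full-length PMNL pro-gelatinase from human plasma buffy coat, activated with trypsin for 10 min at 37 °C, then trypsin inactivated with TKI. […] Buffer 50 mM HEPES pH 7.0, 10 mM CaCl2, 0.02% PEG 8000, 2% DMSO, 25 °C. Inhibitor 0.005-15 µM, 30 min preincubation, triplicate. Ki from logistic IC50 by the Horovitz-Levitski method.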

In another assay the target is Neutrophil collagenase (Homo sapiens, UniProt P22894). Put plainly: Inhibitory activity against matrix metalloprotease-8.
The target in another assay is Collagenase 3 (Homo sapiens, UniProt P45452). Put plainly: In Vitro inhibitory activity against the catalytic domain of the matrix metalloprotease-13.
The target of assay [2] is T1, Matrix metalloproteinase-14 (Homo sapiens, UniProt P50281). Put plainly: In vitro inhibitory activity against the catalytic domain of human matrix metalloprotease-14. An outline of the steps: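 E. coli-expressed human MMP-14 catalytic domain, activated by autocatalysis, at 0.3-5 nM. Assay buffer 50 mM HEPES pH 7.0, 10 mM CaCl2, 0.02% PEG 8000, 2% DMSO, 25 °C. […] Fluorescence ex 330/em 405 nm, triplicate. Ki derived from four-parameter logistic IC50 (Horovitz-Levitski).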

Assay [3] concerns the target Macrophage metalloelastase (Homo sapiens, UniProt P39900). Put plainly: In Vitro inhibitory activity against the catalytic domain of the matrix metalloprotease-12. The essentials: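 Human MMP-12 catalytic domain, expressed in E. coli as inclusion bodies, renatured and affinity-purified. FRET assay in 50 mM HEPES/NaOH pH 7.0, 10 mM CaCl2, 0.02% PEG 8000, 2% DMSO, 25 °C. […] Inhibitor at 0.005-15 µM, 30 min preincubation, ex 330/em 405 nm, triplicate. Four-parameter logistic IC50, then Ki by the Horovitz-Levitski method.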

Assay [4] addresses 72 kDa type IV collagenase (Homo sapiens, UniProt P08253).
Assay [5] deals with T1, Matrix metalloproteinase-14. Put plainly: In vitro inhibitory activity against the ectodomain of the human matrix metalloprotease-14. The essentials:
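Ectodomain of human MMP-14 (ΔTM) expressed in Pichia pastoris. […] Buffer 50 mM HEPES pH 7.0, 10 mM CaCl2, 0.02% PEG 8000, 2% DMSO, 25 °C. Inhibitor 0.005-15 µM, 30 min preincubation, ex 330/em 405 nm, triplicate. Ki from logistic-fit IC50 by the Horovitz-Levitski method.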

A further assay deals with T2, Interstitial collagenase (Homo sapiens, UniProt P03956).
T2 sequence (P03956 whole entry): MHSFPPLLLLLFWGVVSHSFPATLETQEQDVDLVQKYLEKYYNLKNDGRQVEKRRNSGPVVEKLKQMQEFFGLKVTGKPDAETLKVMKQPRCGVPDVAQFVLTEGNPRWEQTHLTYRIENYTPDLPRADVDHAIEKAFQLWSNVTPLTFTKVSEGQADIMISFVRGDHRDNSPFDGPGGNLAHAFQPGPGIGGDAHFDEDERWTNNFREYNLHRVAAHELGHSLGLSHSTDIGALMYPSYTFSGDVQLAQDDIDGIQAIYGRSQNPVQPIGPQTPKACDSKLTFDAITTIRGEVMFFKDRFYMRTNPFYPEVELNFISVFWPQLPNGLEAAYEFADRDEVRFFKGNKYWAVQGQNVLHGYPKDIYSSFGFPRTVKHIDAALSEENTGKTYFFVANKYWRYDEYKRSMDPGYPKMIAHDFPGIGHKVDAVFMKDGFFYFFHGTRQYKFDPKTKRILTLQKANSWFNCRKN
In words: In vitro inhibitory activity against full-length human matrix metalloprotease-1.

Assay [6] has as its target T1, Matrix metalloproteinase-14. Put plainly: Inhibition of matrix metalloprotease-14.

Sequence of Macrophage metalloelastase (P39900 whole entry, the tested form may be a part): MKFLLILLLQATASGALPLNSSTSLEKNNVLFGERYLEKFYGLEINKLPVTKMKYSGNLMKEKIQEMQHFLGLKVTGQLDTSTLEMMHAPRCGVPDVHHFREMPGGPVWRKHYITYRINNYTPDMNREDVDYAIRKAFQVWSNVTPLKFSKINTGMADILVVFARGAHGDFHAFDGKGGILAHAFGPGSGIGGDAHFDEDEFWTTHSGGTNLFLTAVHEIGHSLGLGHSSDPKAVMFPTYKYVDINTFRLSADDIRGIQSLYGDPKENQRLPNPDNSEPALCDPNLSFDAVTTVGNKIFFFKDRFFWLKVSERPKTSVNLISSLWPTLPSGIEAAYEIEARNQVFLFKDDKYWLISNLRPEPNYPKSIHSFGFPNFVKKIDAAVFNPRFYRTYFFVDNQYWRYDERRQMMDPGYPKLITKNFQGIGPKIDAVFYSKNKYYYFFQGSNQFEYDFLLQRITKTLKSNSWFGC
Sequence of Matrix metalloproteinase-9 (P14780 whole entry): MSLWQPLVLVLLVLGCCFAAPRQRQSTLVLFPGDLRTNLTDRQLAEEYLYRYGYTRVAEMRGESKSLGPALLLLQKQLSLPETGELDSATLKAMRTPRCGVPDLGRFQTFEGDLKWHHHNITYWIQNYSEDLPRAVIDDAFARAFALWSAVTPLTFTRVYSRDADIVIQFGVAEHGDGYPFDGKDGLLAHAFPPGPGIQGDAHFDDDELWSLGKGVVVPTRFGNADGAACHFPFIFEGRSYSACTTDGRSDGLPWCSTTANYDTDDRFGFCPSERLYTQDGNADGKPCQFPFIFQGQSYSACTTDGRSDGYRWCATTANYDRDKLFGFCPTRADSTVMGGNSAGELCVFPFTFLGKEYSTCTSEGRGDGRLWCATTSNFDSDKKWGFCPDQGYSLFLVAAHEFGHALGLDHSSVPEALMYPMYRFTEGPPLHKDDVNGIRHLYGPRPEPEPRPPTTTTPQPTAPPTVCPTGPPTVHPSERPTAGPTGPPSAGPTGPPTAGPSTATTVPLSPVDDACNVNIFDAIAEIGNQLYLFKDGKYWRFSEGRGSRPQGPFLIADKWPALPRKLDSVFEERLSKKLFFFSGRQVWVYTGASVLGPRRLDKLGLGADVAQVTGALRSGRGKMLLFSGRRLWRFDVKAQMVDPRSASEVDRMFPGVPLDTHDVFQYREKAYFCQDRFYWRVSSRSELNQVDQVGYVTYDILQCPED
Sequence of 72 kDa type IV collagenase (P08253 whole entry, the tested form may be a part): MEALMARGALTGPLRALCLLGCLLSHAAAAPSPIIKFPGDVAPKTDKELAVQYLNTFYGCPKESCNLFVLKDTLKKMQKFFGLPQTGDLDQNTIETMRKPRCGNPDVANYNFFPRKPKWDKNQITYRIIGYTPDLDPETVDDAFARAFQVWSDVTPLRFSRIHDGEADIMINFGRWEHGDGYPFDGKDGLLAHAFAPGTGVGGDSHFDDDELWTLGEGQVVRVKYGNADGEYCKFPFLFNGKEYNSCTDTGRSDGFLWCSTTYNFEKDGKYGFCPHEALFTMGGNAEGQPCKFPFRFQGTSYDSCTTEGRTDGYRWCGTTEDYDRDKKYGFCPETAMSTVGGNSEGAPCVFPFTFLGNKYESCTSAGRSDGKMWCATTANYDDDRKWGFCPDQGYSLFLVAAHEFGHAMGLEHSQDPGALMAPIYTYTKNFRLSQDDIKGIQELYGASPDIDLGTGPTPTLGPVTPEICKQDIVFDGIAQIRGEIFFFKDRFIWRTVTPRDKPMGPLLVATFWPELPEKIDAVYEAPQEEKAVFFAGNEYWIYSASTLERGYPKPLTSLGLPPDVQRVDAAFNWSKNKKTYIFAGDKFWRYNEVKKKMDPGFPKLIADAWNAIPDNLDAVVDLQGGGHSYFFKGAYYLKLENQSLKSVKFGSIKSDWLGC
Sequence of Neutrophil collagenase (P22894 whole entry, the tested form may be a part): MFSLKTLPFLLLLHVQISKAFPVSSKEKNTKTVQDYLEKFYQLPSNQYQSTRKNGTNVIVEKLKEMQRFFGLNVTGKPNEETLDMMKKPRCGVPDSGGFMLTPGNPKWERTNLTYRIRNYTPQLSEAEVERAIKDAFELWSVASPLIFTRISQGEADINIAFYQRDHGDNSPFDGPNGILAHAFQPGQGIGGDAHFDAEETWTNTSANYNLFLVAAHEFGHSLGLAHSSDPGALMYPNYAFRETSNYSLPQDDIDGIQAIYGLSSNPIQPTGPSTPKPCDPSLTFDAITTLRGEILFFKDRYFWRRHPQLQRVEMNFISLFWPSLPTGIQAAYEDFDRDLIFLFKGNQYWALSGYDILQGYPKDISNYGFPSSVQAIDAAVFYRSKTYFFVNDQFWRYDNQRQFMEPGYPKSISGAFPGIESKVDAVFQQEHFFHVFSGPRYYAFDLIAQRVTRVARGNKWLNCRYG

As for `C[C@H](NS(=O)(=O)c1ccccc1)C(=O)NC1=NN=C(C23CC4CC(CC(C4)C2)C3)CS1`, the Ki in [1] is more than 15000 nM; at Neutrophil collagenase, more than 15000 nM; at Collagenase 3 it was more than 15000 nM; in assay [2], 3070 nM; in assay [3], 410 nM; in assay [4], more than 15000 nM.
For `Cc1ccc(C2=NN=C(NC(=O)[C@@H](C)NS(=O)(=O)c3ccccc3)SC2)cc1`, the Ki stood at 210 nM in [1]; 220 nM on Neutrophil collagenase; 320 nM at Collagenase 3; 290 nM in assay [2]; 150 nM in [5]; 90 nM in [3]. Moreover, the Ki in assay [4] came out at 440 nM; at Interstitial collagenase it was 460 nM.
As to `C[C@@H](NS(=O)(=O)c1ccccc1)C(=O)NC1=NN=C(c2ccc(Cl)cc2)CS1`, the Ki in assay [1] came out at 80 nM; on Neutrophil collagenase it was 150 nM; at Collagenase 3 it was 140 nM; in [5], 210 nM; in assay [6], 50 nM; in assay [3], 320 nM. Besides, the results for the Ki (in assay [4]; at Interstitial collagenase) were 500 nM and 210 nM, respectively.
In the case of `C[C@H](NS(=O)(=O)c1ccccc1)C(=O)NC1=NN=C(c2ccc(F)cc2)CS1`, the inhibition constant Ki in assay [1] came out at 160 nM; on Collagenase 3, 650 nM; in assay [2] it was 440 nM; in assay [3] it was 280 nM; in assay [4], 450 nM; on Interstitial collagenase, 440 nM.
As for `CC(C)[C@H](NS(=O)(=O)c1ccccc1)C(=O)NC1=NN=C(c2ccc(Cl)cc2)CS1`, the Ki in assay [1] was 200 nM; at Neutrophil collagenase, 780 nM; on Collagenase 3 it was more than 15000 nM; in assay [2], 740 nM; in [3] it was 380 nM; in assay [4] it was 880 nM.
As to `Cc1ccc(C2=NN=C(NC(=O)[C@H](C)NS(=O)(=O)c3ccccc3)SC2)cc1`, the Ki in assay [1] was 160 nM; on Neutrophil collagenase, 300 nM; at Collagenase 3, 620 nM; in assay [2] it was 380 nM; in [3], 110 nM; in assay [4] it was 410 nM.
Regarding `C[C@H](NS(=O)(=O)c1ccccc1)C(=O)NC1=NN=C(c2ccc(C(F)(F)F)cc2)CS1`, the Ki in [1] worked out at 240 nM; on Neutrophil collagenase, 260 nM; at Collagenase 3, 570 nM; in assay [2] it was 580 nM; in [5], 390 nM; in assay [3], 300 nM. Besides, the Ki on Interstitial collagenase was 430 nM.
As for `CC(C)(NS(=O)(=O)c1ccccc1)C(=O)NC1=NN=C(c2ccc(Cl)cc2)CS1`, the Ki was found to be 90 nM in [1]; 480 nM at Neutrophil collagenase; 180 nM at Collagenase 3; 150 nM in [2]; 110 nM in assay [5]; 200 nM in assay [3]. Also, the values for the Ki (in [4]; on Interstitial collagenase) were 80 nM and 300 nM, respectively.
As to `C[C@H](NS(=O)(=O)c1cccs1)C(=O)NC1=NN=C(c2ccc(Cl)cc2)CS1`, the Ki in assay [1] is 800 nM; on Neutrophil collagenase, 60 nM; at Collagenase 3, 3810 nM; in assay [2], 250 nM; in assay [3], 360 nM; in [4], 550 nM.
As for `C[C@H](NS(=O)(=O)c1ccccc1)C(=O)NC1=NN=C(c2ccc(Br)cc2)CS1`, the Ki in assay [1] was 160 nM; at Neutrophil collagenase it was 110 nM; at Collagenase 3 it was 370 nM; in assay [6], 340 nM; in [3], 440 nM; in assay [4], 270 nM.
Consider `C[C@@H](NS(=O)(=O)c1ccccc1)C(=O)NC1=NN=C(c2ccc(Br)cc2)CS1`, for which the inhibition constant (Ki) in assay [1] amounted to 40 nM; at Neutrophil collagenase it was 210 nM; on Collagenase 3, 130 nM; in assay [5] it was 180 nM; in assay [6] it was 200 nM; in assay [3], 340 nM. Also, the Ki in assay [4] was 150 nM; on Interstitial collagenase it was 420 nM.
As for `C[C@H](NS(=O)(=O)Cc1ccccc1)C(=O)NC1=NN=C(c2ccc(Cl)cc2)CS1`, the Ki came out at 40 nM in assay [1]; 200 nM at Neutrophil collagenase; 120 nM on Collagenase 3; 190 nM in assay [2]; 180 nM in assay [5]; 480 nM in assay [3]. In addition, the Ki in assay [4] is 90 nM; on Interstitial collagenase, 360 nM.
For `C[C@H](NS(=O)(=O)c1ccccc1)C(=O)NC1=NN=C(c2ccc(Cl)cc2)CS1`, the Ki in [1] worked out at 60 nM; on Neutrophil collagenase it was 730 nM; on Collagenase 3, 180 nM; in [2] it was 100 nM; in assay [5] it was 210 nM; in [3], 520 nM. Besides, the Ki in assay [4] turned out to be 140 nM; on Interstitial collagenase it was 650 nM.
As for `C[C@@H](NS(=O)(=O)c1ccccc1)C(=O)NC1=NN=C(c2ccc(C#N)cc2)CS1`, the Ki in [1] worked out at 80 nM; on Neutrophil collagenase it was 230 nM; on Collagenase 3, 210 nM; in assay [5], 400 nM; in [6], 240 nM; in [3] it was 360 nM. Besides, the Ki was 210 nM in assay [4] and 400 nM at Interstitial collagenase.
Turning to `C[C@H](NS(=O)(=O)c1ccccc1)C(=O)NC1=NN=C(c2ccc(Cl)s2)CS1`, the Ki in assay [1] is 170 nM; at Neutrophil collagenase, 180 nM; on Collagenase 3, 470 nM; in assay [2] it was 320 nM; in assay [5], 200 nM; in assay [3], 240 nM. For the same compound, the values for the Ki (in assay [4]; at Interstitial collagenase) were 1870 nM and 450 nM, respectively.
For the compound `C[C@H](NS(=O)(=O)c1ccccc1)C(=O)NC1=NN=C(c2ccc([N+](=O)[O-])cc2)CS1`, the Ki in assay [1] is 130 nM; on Neutrophil collagenase, 170 nM; at Collagenase 3 it was 260 nM; in assay [2], 290 nM; in assay [3] it was 280 nM; in [4], 300 nM. The Ki at Interstitial collagenase worked out at 260 nM.
`C[C@@H](NS(=O)(=O)c1ccccc1)C(=O)NC1=NN=C(c2ccc(F)cc2)CS1`: the Ki in assay [1] turned out to be 50 nM; at Collagenase 3 it was 300 nM; in assay [2], 390 nM; in assay [5], 330 nM; in assay [3], 350 nM; in [4], 340 nM. For the same compound, the Ki on Interstitial collagenase was 630 nM.
With `COc1ccc(C2=NN=C(NC(=O)[C@H](C)NS(=O)(=O)c3ccccc3)SC2)cc1`, the inhibition constant Ki in assay [1] amounted to 320 nM; on Neutrophil collagenase, 180 nM; at Collagenase 3, 1330 nM; in [2], 590 nM; in [3] it was 340 nM; at Interstitial collagenase, 580 nM.
As to `C[C@H](NS(=O)(=O)c1ccccc1)C(=O)NC1=NN=C(c2ccc(C#N)cc2)CS1`, the Ki was determined as 80 nM in [1]; 220 nM on Neutrophil collagenase; 250 nM on Collagenase 3; 400 nM in assay [5]; 240 nM in assay [6]; 370 nM in assay [3]. For the same compound, the Ki in [4] stood at 240 nM; on Interstitial collagenase it was 390 nM.
Consider `CC(C)[C@@H](NS(=O)(=O)c1ccccc1)C(=O)NC1=NN=C(c2ccc(Cl)cc2)CS1`, for which the inhibitory constant (Ki) in assay [1] is more than 15000 nM; at Neutrophil collagenase, 4370 nM; on Collagenase 3, more than 15000 nM; in assay [2] it was 590 nM; in assay [5], 330 nM; in [3], 350 nM. The inhibitory constant (Ki) was determined as 850 nM in [4] and 550 nM on Interstitial collagenase.
